PubChem BioAssay AID2805 (Sanford-Burnham Center for Chemical Genomics, 2010)
The whole screen tested about 330,000 compounds, of which about 780 (0.24%) were called active. This excerpt belongs to a sample that is enriched for actives. Unmarked numbers belong to inactive results.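 Rule for the calls: active = activation factor of at least 2 at 20 µM; inactive = the rest.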

system: intestinal alkaline phosphatase [Mus musculus]; experiment: activators of mouse IAP, primary screen, biochemical, luminescence, uHTS (AID 2805); conditions: muIAP, CDP-Star luminescence, 30 min; at 10 µM; hits give high values; 1 = vehicle-only enzyme signal, 0 = enzyme-free wells
Outline: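 Assay system: mouse IAP enzyme; Reagent: CDP-Star chemiluminescent phosphatase substrate; Compound: DMSO-dissolved test compounds; Incubation: 30 min, room temperature; Technique: luminescence from enzymatic CDP-Star hydrolysis; Controls: DMSO-only wells and no-enzyme negative control.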

Row | Compound | activation factor
1 | CC(C(=O)O)N1C(=O)c2cccc3cccc1c23 (stereo unspecified) | 1.02
2 | Cc1cc(=O)[nH]c(Nc2cccc(Br)c2)n1 | 1.07
3 | COc1ccc(NC(=O)NC2CC3CCCC(C2)N3Cc2ccccc2)cc1 (stereo unspecified) | 3.11 (active)
4 | O=C(Cn1cnc2ccccc2c1=O)NCC1COc2ccccc2O1 (stereo unspecified) | 0.99
5 | COC(=O)c1scc(S(=O)(=O)C(C)(C)C)c1-n1cccc1 | 0.97
6 | CCOc1ccc(C(CCc2ccccc2)NC(=O)c2ccc(OC)c(OC)c2)cc1OCC (stereo unspecified) | 2.15 (active)
7 | O=C(NCC1COc2ccccc2O1)C1(c2ccccc2)CCCC1 (stereo unspecified) | 1
8 | O=C(COc1ccccc1F)NNC(=O)c1cc(Br)ccc1Cl | 0.932
9 | COc1ccc(-n2nc(C(=O)NCC(=O)N3CCN(c4ccccc4OC)CC3)c3ccccc3c2=O)c(OC)c1 | 1.03
10 | CCC1CCCCN1C(=S)Nc1ccc(SC(F)F)cc1 (stereo unspecified) | 0.894
11 | O=C(Cn1ncc2c3ccccc3n(Cc3ccccc3)c2c1=O)NCCCN1CCOCC1 | 0.993
12 | O=C(C1=C[C@H](c2ccc(C(F)(F)F)cc2)C[C@H](OCc2ccc(CO)cc2)O1)N1CCN(Cc2ccccc2)CC1 | 1.05
13 | Cc1cc(C)c(S(=O)(=O)c2ccccc2)c(OC(=O)c2c(F)cccc2Cl)n1 | 0.919
14 | O=C(NCC1CCCO1)c1ccccc1-c1nc(-c2ccccc2Cl)no1 (stereo unspecified) | 0.926
15 | O=C(Nc1cccc(-c2cscn2)c1)C1CCN(Cc2ccsc2)CC1 | 1.47
16 | O=C1C2CCCN2C(=O)N1CCCCN1CCN(c2cccc(C(F)(F)F)c2)CC1 (stereo unspecified) | 0.942
17 | CCOC12CC(C)(C)CC(C)(CC3=C1C(=O)CC(C)(C)C3)C2 (stereo unspecified) | 1.02
18 | COC(=O)CNC(=O)c1ccc2c(c1)S(=O)(=O)c1ccccc1C2=O | 1.01
19 | CCOc1ccc(C(CC(=O)O)NC(=O)Cc2ccccc2)cc1OC (stereo unspecified) | 0.993
20 | N#Cc1cnn2cc(CCN3CCOCC3)c(-c3ccc(F)cc3)nc12 | 0.899
21 | Cc1ccccc1N1CCN(CCCN2C(=O)C3CCCCN3C2=O)CC1 (stereo unspecified) | 1.05

Row | Compound | activation factor
22 | CCN1CCN(C(=O)c2cc3cc4ccc(OC)cc4nc3s2)CC1 | 1.07
23 | COc1ccc(N(C)C(=O)C2CCN(S(=O)(=O)c3cccc4nsnc34)CC2)cc1 | 0.954
24 | Cc1cccc(NC(=S)NC23CN4CN(CN(C4)C2)C3)c1 | 0.962
25 | COCc1cc(=O)n2[nH]c(C)c(-c3ccccc3)c2n1 | 1.04
26 | CN(CCc1ccccn1)C(=O)c1ccc(OC2CCN(CCc3ccccc3)CC2)cc1 | 1.07
27 | CN(c1cccc(NC(=O)Nc2ccc(Cl)cc2)c1)S(C)(=O)=O | 2.3 (active)
28 | CS/C(=C\C(=O)c1ccco1)Nc1ccccc1Cl | 0.883
29 | Cc1ccccc1NC(=O)COc1cccc2c1CCNC2=O | 0.912
30 | CC(C)CNC(=S)Nc1ccc(F)cc1 | 1.15
31 | Cc1ccc(C)c(NC(=S)NNC(=S)Nc2ccc(C(C)C)cc2)c1 | 0.941
32 | COc1cc(NC(=O)NCC2CCN(Cc3ccc(C)cc3)CC2)cc(OC)c1OC | 2.24 (active)
33 | COc1ccc(NC(=O)c2cn(-c3ccccc3)nc2SC)cc1 | 3.32 (active)
34 | CC(=O)N1CCN(CC(=O)Nc2ccc(C)c(F)c2)CC1 | 1.06
35 | C=CCOc1cccc(C2NC(=O)c3ccccc3O2)c1 (stereo unspecified) | 1.01
36 | O=C(CN1CCC(O)(c2cccc(C(F)(F)F)c2)CC1)NCCc1ccccc1 | 0.933
37 | Cc1cc(C)cc(NC(=S)NCCc2c[nH]c3ccccc23)c1 | 1.3
38 | CN1CCN(C(CNS(=O)(=O)c2cccs2)c2cccnc2)CC1 (stereo unspecified) | 0.991
39 | COc1cccc(NC(=O)C2CCCN2C(=O)OCc2ccccc2)c1 (stereo unspecified) | 0.929
40 | N=c1c2c(-c3ccccc3)c(-c3ccccc3)n(Cc3ccccc3)c2ncn1CCCO | 0.982
41 | Cc1cc(C)cc(NC(=O)NC2CCCCCCC2)c1 | 4.34 (active)
42 | CN(C)S(=O)(=O)c1cccc(NC(=S)N/N=C/C(=O)c2ccccc2)c1 | 0.778

Row | Compound | activation factor
43 | O=C(NCCOc1ccccc1Cl)C(=O)Nc1ccccc1 | 0.98
44 | C/C(=N\Nc1nc2ccccc2[nH]1)c1cccs1 | 1.07
45 | Cc1cccc(NC(=S)NCc2ccc3[nH]c4c(c3c2)CCCC4)c1 | 2.55 (active)
46 | O=C1CCC([N+](=O)[O-])C(c2ccccc2Br)N1 (stereo unspecified) | 1.03
47 | CN(Cc1ccccc1)C(=O)COC(=O)/C=C/c1ccc2c(c1)OCO2 | 0.965
48 | CC(C)c1ccc(NC(=S)NC2CC3C=CC2C3)cc1 (stereo unspecified) | 2.76 (active)
49 | O=C(Nc1cccc(F)c1)NC1CCCCCCC1 | 2.46 (active)
50 | S=C(NCCCc1ccccc1)Nc1ccc(Br)cc1 | 2.09 (active)
51 | Cc1c(C(C)(C)O)[nH]c2ccc(C#N)cc12 | 1.11
52 | Cc1noc(C)c1S(=O)(=O)N(CC(=O)Nc1ccc2c(c1)OCCO2)c1ccc(C(C)C)cc1 | 2.03 (active)
53 | COc1ccc(C)cc1NC(=O)NCCCCc1ccccc1 | 1.36
54 | O=C(CSc1cccc[n+]1[O-])NCCCc1ccccc1 | 1.02
55 | C#CCOCCOCCOCCNc1nc(N2CCN(C(=O)CCCCCCCCCCNC(=O)[C@H](CCCCN)n3cc(C)nn3)CC2)nc(N2CCN(C(=O)CCCCCCCCCCNC(=O)[C@H](CO)n3cc(CCCSC)nn3)CC2)n1 | 1.29
56 | C#CCOCCOCCOCCNc1nc(N2CCN(C(=O)[C@H](CCCN=C(N)N)n3cc(C(N)[C@@H](C)CC)nn3)CC2)nc(N2CCN(C(=O)[C@H](CO)n3cc([C@@H](N)C(C)C)nn3)CC2)n1 (stereo partly specified) | 0.988
57 | O=C(O)c1cc(S(=O)(=O)Nc2ccc3cn[nH]c3c2)ccc1Br | 0.965
58 | Cc1cc(C(=O)NCCc2ccc(Cl)cc2)n(-c2ccccc2)n1 | 1.02
59 | CC(C)c1cc(C(N)=O)c(NC(=O)c2cccc(COc3ccc(Br)cc3)c2)s1 | 0.925
60 | COc1ccc(CCNC(=O)C2CCCN(Cc3nc(-c4cccc(Cl)c4)oc3C)C2)cc1OC (stereo unspecified) | 0.883
61 | CN(c1ccccc1)S(=O)(=O)c1cccc(NC(=O)Cc2ccc(Cl)cc2)c1 | 1.55
